In ChEMBL document CHEMBL1128548, “Synthesis and evaluation of 5-amino-5,6,7,8-tetrahydroquinolinones as potential agents for the treatment of Alzheimer's disease” (J Med Chem, 1995):
pIC50: −log10 of the molar value. “And” between values parts separate entries of the source, which are not always exact repeats. Identical values can stand only once. The source made the active and inactive calls.

What was measured:
Acetylcholinesterase = molecular target: T1, Acetylcholinesterase (Rattus norvegicus, UniProt P37136); test: Acetylcholinesterase inhibitory activity in rat striatal homogenates
T1 sequence (P37136 whole entry): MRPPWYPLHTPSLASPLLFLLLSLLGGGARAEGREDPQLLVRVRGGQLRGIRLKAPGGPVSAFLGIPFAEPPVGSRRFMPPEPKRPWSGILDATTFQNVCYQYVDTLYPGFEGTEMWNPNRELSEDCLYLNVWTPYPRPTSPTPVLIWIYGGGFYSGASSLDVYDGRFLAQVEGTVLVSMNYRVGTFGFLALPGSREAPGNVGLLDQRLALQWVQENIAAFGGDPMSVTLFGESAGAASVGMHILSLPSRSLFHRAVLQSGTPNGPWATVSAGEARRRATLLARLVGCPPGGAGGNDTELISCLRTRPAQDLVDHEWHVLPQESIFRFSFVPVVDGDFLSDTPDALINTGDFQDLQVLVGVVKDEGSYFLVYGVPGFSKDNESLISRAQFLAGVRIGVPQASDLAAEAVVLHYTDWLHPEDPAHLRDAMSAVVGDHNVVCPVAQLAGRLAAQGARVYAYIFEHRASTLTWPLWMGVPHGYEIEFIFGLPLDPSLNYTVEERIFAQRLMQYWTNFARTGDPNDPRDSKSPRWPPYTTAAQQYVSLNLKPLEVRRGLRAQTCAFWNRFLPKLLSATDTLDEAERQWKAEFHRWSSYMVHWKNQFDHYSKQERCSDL

Mus musculus [1] = test: Active dose for reversal of Scopolamine dementia activity in mouse following s.c. administration.; assay type: functional
Summary of the method: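 Male CFW mice, 15 per group (vehicle/vehicle, scopolamine/vehicle, scopolamine/drug). Scopolamine hydrobromide 3.0 mg/kg sc 30 min before training, then test compound in distilled water 5 min before. One-trial dark passive avoidance, retested 24 h later without injection or shock. Cutoff is the second-longest scopolamine/vehicle latency. Dose is active when 20% of animals exceed cutoff. Test valid if cutoff <120 s.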

Mus musculus [2] = species: Mus musculus; test: Active dose for reversal of Scopolamine dementia(SDDA) activity in mouse; NA =' not active'; assay type: functional, organism-based
Summary of the method: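 Male CFW mice, 15 per group (vehicle/vehicle, scopolamine/vehicle, scopolamine/drug). Scopolamine hydrobromide 3.0 mg/kg sc 30 min before training, test compound in distilled water 5 min before. Step-through passive avoidance retested 24 h later without shock, recording latency. Cutoff is the second-longest scopolamine/vehicle latency. A dose is active if 20% of mice exceed the cutoff.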

Cn1c2c(ccc1=O)C(NCCc1ccc(C(F)(F)F)cc1)CCC2 (stereo not given)
pIC50 (Acetylcholinesterase): 4.89

Cc1ccc(CCNC2CCCc3c2ccc(=O)n3C)cc1 (stereo not given)
pIC50 (Acetylcholinesterase): 4.74

CC(C)=CCn1c2c(ccc1=O)C(NCCc1ccc(Cl)cc1Cl)CCC2 (stereo not given)
Active dose (Mus musculus [1]): 1 mg/kg and 3 mg/kg | pIC50 (Acetylcholinesterase): 6.10

COc1ccc(CCNC2CCCc3c2ccc(=O)n3CC=C(C)C)cc1OC (stereo not given)
pIC50 (Acetylcholinesterase): 5.79

CC(C)=CCn1c2c(ccc1=O)C(NCCc1ccc(F)c(F)c1)CCC2 (stereo not given)
pIC50 (Acetylcholinesterase): 6.01

CC(C)=CCn1c2c(ccc1=O)C(NCCc1ccc(O)cc1)CCC2 (stereo not given)
pIC50 (Acetylcholinesterase): 6.40

CC(C)n1c2c(ccc1=O)C(NCCc1ccc(Cl)c(Cl)c1)CCC2 (stereo not given)
pIC50 (Acetylcholinesterase): 4.46

CC(C)=CCn1c2c(ccc1=O)C(NCCc1ccc(Cl)c(Cl)c1)CCC2 (stereo not given)
pIC50 (Acetylcholinesterase): 6.29

Cn1c2c(ccc1=O)C(C)(N)CCC2 (stereo not given)
pIC50 (Acetylcholinesterase): < 4.00

CC1(N)CCCc2nc(O)ccc21 (stereo not given)
pIC50 (Acetylcholinesterase): < 4.00

CC(C)Cn1c2c(ccc1=O)C(NCCc1ccc(Cl)c(Cl)c1)CCC2 (stereo not given)
pIC50 (Acetylcholinesterase): 4.63

NC1(Cc2ccccc2)CCCc2[nH]c(=O)ccc21 (stereo not given)
pIC50 (Acetylcholinesterase): < 4.00

CC(C)=CCn1c2c(ccc1=O)C(N)CCC2 (stereo not given)
pIC50 (Acetylcholinesterase): < 4.00

Cn1c2c(ccc1=O)C(NCc1ccccc1)CCC2 (stereo not given)
pIC50 (Acetylcholinesterase): < 4.00

CC(C)=CCn1c2c(ccc1=O)C(NCCc1cccc(Cl)c1)CCC2 (stereo not given)
Active dose (Mus musculus [2]): inactive | pIC50 (Acetylcholinesterase): 6.28

CC(C)=CCn1c2c(ccc1=O)C(NCCc1cc(Cl)cc(Cl)c1)CCC2 (stereo not given)
pIC50 (Acetylcholinesterase): 6.10

CCCn1c2c(ccc1=O)C(NCCc1ccccn1)CCC2 (stereo not given)
Active dose (Mus musculus [2]): inactive | pIC50 (Acetylcholinesterase): 5.36

CC(C)=CCn1c2c(ccc1=O)C(NCCc1ccc(Cl)c(C(F)(F)F)c1)CCC2 (stereo not given)
Active dose (Mus musculus [2]): inactive | pIC50 (Acetylcholinesterase): 6.10

C=CCn1c2c(ccc1=O)C(NCCc1ccc(Cl)c(Cl)c1)CCC2 (stereo not given)
pIC50 (Acetylcholinesterase): 5.04

O=c1ccc2c(n1CCc1ccccc1)CCCC2NCCc1ccc(Cl)c(Cl)c1 (stereo not given)
pIC50 (Acetylcholinesterase): 4.30

CC(C)=CCn1c2c(ccc1=O)C(NCCc1ccccc1Cl)CCC2 (stereo not given)
pIC50 (Acetylcholinesterase): 6.28

COc1cccc(CCNC2CCCc3c2ccc(=O)n3CC=C(C)C)c1 (stereo not given)
pIC50 (Acetylcholinesterase): 5.96

CCCn1c2c(ccc1=O)C(NCCC(C)(C)C)CCC2 (stereo not given)
pIC50 (Acetylcholinesterase): 4.81

CC(C)CCn1c2c(ccc1=O)C(NCCc1ccc(Cl)c(Cl)c1)CCC2 (stereo not given)
Active dose (Mus musculus [1]): 3 mg/kg | pIC50 (Acetylcholinesterase): 5.63

Oc1ccc2c(n1)CCCC2NCCc1ccccc1 (stereo not given)
pIC50 (Acetylcholinesterase): < 4.00

CCCn1c2c(ccc1=O)C(NCCc1c[nH]c3ccccc13)CCC2 (stereo not given)
Active dose (Mus musculus [1]): 3 mg/kg | pIC50 (Acetylcholinesterase): 5.50

C/C=C1\[C@H]2C=C(C)C[C@]1(N)c1ccc(=O)[nH]c1C2 [HUPERZINE A]
pIC50 (Acetylcholinesterase): 7.10

CCCn1c2c(ccc1=O)C(NCCc1cccs1)CCC2.O=C(O)/C=C/C(=O)O (stereo not given)
pIC50 (Acetylcholinesterase): 5.22

CC(C)=CCn1c2c(ccc1=O)C(NCCc1cc(Cl)ccc1Cl)CCC2 (stereo not given)
pIC50 (Acetylcholinesterase): 5.87

CCCCCCn1c2c(ccc1=O)C(NCCc1ccc(Cl)c(Cl)c1)CCC2 (stereo not given)
pIC50 (Acetylcholinesterase): 5.43

CCCn1c2c(ccc1=O)C(NC1Cc3ccccc3C1)CCC2 (stereo not given)
Active dose (Mus musculus [1]): 1 mg/kg | pIC50 (Acetylcholinesterase): 5.41

Cn1c2c(ccc1=O)C(NCCc1ccccc1)CCC2 (stereo not given)
Active dose (Mus musculus [1]): 1 mg/kg | pIC50 (Acetylcholinesterase): 4.73

O=c1ccc2c(n1Cc1ccccc1)CCCC2NCCc1ccc(Cl)c(Cl)c1 (stereo not given)
pIC50 (Acetylcholinesterase): 4.76

CCCCCCCCCCn1c2c(ccc1=O)C(NCCc1ccc(Cl)c(Cl)c1)CCC2 (stereo not given)
pIC50 (Acetylcholinesterase): 4.47

Cn1c2c(ccc1=O)C(NCCCc1ccccc1)CCC2 (stereo not given)
pIC50 (Acetylcholinesterase): 4.31

C=C(C)Cn1c2c(ccc1=O)C(NCCc1ccc(Cl)c(Cl)c1)CCC2 (stereo not given)
Active dose (Mus musculus [1]): 3 mg/kg | pIC50 (Acetylcholinesterase): 5.27
